A short description of assay [1]: Ratio of IC50 for human HUVEC cells to IC50 for Plasmodium falciparum W2. Type of assay: functional. The method, boiled down: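 Ratio of HUVEC (human umbilical vein endothelial cell) cytotoxicity IC50 to in vitro IC50 against the chloroquine-resistant P. falciparum W2 strain.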
The subject of a further assay is HUVEC. Nature of the assay: Cytotoxicity against HUVEC cells. Type of assay: cell-based. The conditions noted are these: Homo sapiens.
In a further assay the test system is Plasmodium falciparum. Nature of the assay: Antiplasmodial activity against chloroquine-resistant Plasmodium falciparum W2. It is filed as functional, organism-based.

Each structure is given as a SMILES string.

`CCN(CC)CCNc1c2ccccc2[n+](C)c2c1[nH]c1ccccc12.[Cl-]`: the “Ratio IC50” value in assay [1] came to 8.2. The IC50 – broadly, the concentration that inhibits the measured activity by half – in the assay with HUVEC was found to be 674 nM; with Plasmodium falciparum, 82 nM.
The like results for `CN(C)CCCNc1c2ccccc2[n+](C)c2c1[nH]c1ccccc12.[Cl-]` were, in that order, 5.2, 155 nM and 30 nM.
As to `CCN(CC)CCCNc1c2ccccc2[n+](C)c2c1[nH]c1ccccc12.[Cl-]`, the “Ratio IC50” value in assay [1] turned out to be 3.6. Besides, the IC50 was 114 nM in the assay on HUVEC and 32 nM with Plasmodium falciparum.
The like results for `CC(C)NCCCNc1c2ccccc2[n+](C)c2c1[nH]c1ccccc12.[Cl-]` were, in that order, 36.1, 794 nM and 22 nM.
Taken in the same sequence, the figures for `CCN(CC)CCCC(C)Nc1c2ccccc2[n+](C)c2c1[nH]c1ccccc12.[Cl-]` (stereo not drawn) were 0.3, 35 nM and 127 nM.
Taken in the same sequence, the figures for `CC(CN(C)C)Nc1c2ccccc2[n+](C)c2c1[nH]c1ccccc12.[Cl-]` (stereo not drawn) were 4.7, 617 nM and 132 nM.
As to `C[n+]1c2ccccc2c(NC2CCNCC2)c2[nH]c3ccccc3c21.[Cl-]`, the “Ratio IC50” value in assay [1] stood at 46.4. Besides, the IC50 in the assay on HUVEC came out at 2040 nM; with Plasmodium falciparum, 44 nM.
The like results for `CN(C)CC(C)(C)CNc1c2ccccc2[n+](C)c2c1[nH]c1ccccc12.[Cl-]` were, in that order, 0.5, 82 nM and 184 nM.
As to `C[n+]1c2ccccc2c(NCCCN2CCCCC2)c2[nH]c3ccccc3c21.[Cl-]`, in assay [1], the “Ratio IC50” value turned out to be 32.3. Moreover, the IC50 in the assay on HUVEC stood at 1160 nM; with Plasmodium falciparum, 36 nM.
Taken in the same sequence, the figures for `CN(C)CCNc1c2ccccc2[n+](C)c2c1[nH]c1ccccc12.[Cl-]` were 3.2, 161 nM and 50 nM.
Consider `C[n+]1c2ccccc2cc2[n-]c3ccccc3c21.Cl` [CRYPTOLEPINE HYDROCHLORIDE], for which the “Ratio IC50” value in assay [1] was 1.6. The IC50 in the assay with HUVEC stood at 1180 nM; with Plasmodium falciparum, 755 nM.

(Values after ChEMBL document CHEMBL1141474, “Cryptolepine analogues containing basic aminoalkyl side-chains at C-11: synthesis, antiplasmodial activity, and cytotoxicity” (Bioorg Med Chem Lett, 2008).)
